This excerpt belongs to a sample that is enriched for hits.
Phagocyt inh: inhibitors of macrophage phagocytosis, primary screen, imaging, J774A.1 cells, IgG beads | AID 1029, 2008 | hit rate 0.07% among 110,000 | inhibition, % at 5 µM | J774A.1 macrophage IgG-bead phagocytosis;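 active = inhibition above the mean of the plate negative controls plus 5 SD, cut at about 13% in these data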;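 note: phagocytic index as fraction of beads internalized from green versus red external bead signal; plate controls were DMSO negative control for no effect and cytochalasin-D positive control for full effect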
Fibroblast inh: antiproliferative effect on LL 47 fibroblasts – human, LL 47 cells, CellTiter-Glo luminescence, primary screen; hit rate 1.1% among 85,000; viability, % at 10 µM; AID 719, 2007; LL 47 human lung fibroblast viability, ATP luminescence; stronger effect = lower value;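 active = viability at or below 50% in the single dose screen; inactive = viability above 50%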;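 note: compound exposure lasted 72 h before the ATP readout; 100% = median luminescence of untreated cell-only wells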
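Material: Human LL 47 lung fibroblast cells | Input: 1,150 cells/well | Buffer or medium: IMEM plus 15% FBS | Compound dosing: 0.1% DMSO in all compound wells | Times: Overnight cell rest, 72 h compound treatment at 37 °C | Signal: CellTiter-Glo luminescence measuring cellular ATP | Measure: % viability versus median cells-only luminescence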
HUVEC inhibit: inhibitors of HUVEC proliferation, primary screen, cell-based, 384-well. CellTiter-Glo luminescence, 72 h; stronger effect = lower value. viability, % at 10 µM (by protocol). hit rate 1.1% among 86,000. AID 648, 2007;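 active = viability at or below 30%; inactive = viability above 30%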;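 note: 100% = median luminescence of DMSO-only cell control wells on each plate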
H69AR growth 86K: proliferation blockers of H69AR lung cancer cells, primary screen, cell-based, human, 86K library; viability, % at 10 µM; H69AR lung tumor viability, ATP luminescence, 72 h; stronger effect = lower value; hit rate 6% among 85,000;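 active = viability at or below 40%; inactive = viability above 40%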;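 note: multidrug resistant small cell line overexpressing MRP-1 efflux transporter; 100% = mean luminescence of untreated control wells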
bCat KO growth: primary screen for growth suppressors in beta-catenin knockout HCT116 cells (colon tumor, human); HCT116 beta-catenin knockout viability, CellTiter-Glo, 60 h; stronger effect = lower value; viability, % at 10 µM; hit rate 1.5% among 140,000; AID 818, 2007;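 active = viability at or under a set limit, the compound median less 4 SD, cut at about 6% in these data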;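 note: 0% = Hyamine 1622 control at 20 µM and 100% = untreated cell control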
HCT116 PTEN-null: growth suppression of PTEN-null HCT116, primary screen, cell-based, CellTiter-Glo | HCT116 PTEN-null viability, 60 h; stronger effect = lower value | viability, % at 10 µM | hit rate 1.2% among 140,000;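 active = viability at or below a set limit, 4 SD under the median of all tested compounds, cut at about 3.7% in these data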;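 note: PTEN knockout HCT116 line with beta catenin targeted HCT116 as companion control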
The depositor's hits bear a star; x = not tested or not shown; ! = not confirmed by another sample.

SMILES	Phagocyt inh	Fibroblast inh	HUVEC inhibit	H69AR growth 86K	bCat KO growth	HCT116 PTEN-null
CC(C)Oc1cc(-n2c(=S)[nH]c3ccccc3c2=O)c(Cl)cc1Cl	x	x	x	x	76	70
Cc1ccnc(-n2c(C)nc3ccccc3c2=O)c1	x	101	102	87	88	94
CC(C)(C)N(NC(=O)c1ccccc1)C(=O)c1ccccc1	x	x	x	x	86	99
CCCS(=O)(=O)N1CCC(C(=O)N2CCC3(CC2)OCCO3)CC1	-1	42*	100	84	91	101
N#Cc1cc2c(nc1SCC(=O)Nc1cc(Cl)cc(Cl)c1)C1CCN2CC1	x	55	78	66	94	76
CCS(=O)(=O)N1CCC(C(=O)N2CCC3(CC2)OCCO3)CC1	0	115	108	104	97	104
O=C(Cn1cc(C(=O)c2ccccc2F)c2ccccc21)NCc1ccco1	4	43*	74	112	99	88
CCC(C)NC(=O)c1c(N)n(Cc2ccc3c(c2)OCO3)c2nc3ccccc3nc12 (stereo not drawn)	1	x	x	x	1.4*	1.4*
OC(c1ccncc1)(c1ccc(F)cc1)c1ccc(F)cc1	-5	x	x	x	90	107
O=C(Nc1cccc(Cl)c1)c1c(O)c2c(n(Cc3ccccc3)c1=O)CCCC2	-1	x	x	x	83	88
O=C(C1CC(c2ccccc2O)=NO1)N1CCC2(CC1)OCCO2 (stereo not drawn)	-1	90	91	74	94	73
CCCCCn1c(=O)c(C(=O)NCc2ccncc2)c(O)c2ccccc21	1	60	67	14*	19	16
Cc1ccc(-n2c(O)c(C=NCc3cccnc3)c(=O)[nH]c2=O)cc1C	0	95	86	89	99	107
N#CSCC(=O)N1c2ccccc2CCc2ccccc21	-10	x	x	x	3.8*	2.5*
COC(=O)[C@@H]1[C@@H](C(=O)OC)C2(c3ccccc3-c3ccccc32)N(c2ccc(Cl)cc2)N1C#N	x	3.3*	2.7*	0.7*	0.8*	1.2*
CCOC(=O)c1c(C)n(Cc2ccccc2)c2ccc(OCC(O)CN3C(=O)CNC3=O)cc12 (stereo not drawn)	-3	102	86	27*	92	92
O=C(NC1(C(F)(F)F)Oc2ccccc2O1)N1CCC2(CC1)OCCO2	x	101	81	17*	51	61
CC(=NCCN1CCOCC1)c1c(O)n(C2CCCCC2)c(=O)[nH]c1=O	1	103	109	82	103	110
CN(C)C(=O)Oc1ccc(OCc2nc3ccccc3[nH]2)cc1	3	x	x	x	30	32
CN1CCC(N(C)c2nc(-c3ccc([N+](=O)[O-])cc3)nc3ccccc23)CC1	0	x	x	x	1.5*	1.5*
Cc1ccccc1C(O)(Cc1ccccc1)C1CN2CCC1CC2 (stereo not drawn)	0	71	48	42	1.1*	0.3*
C[C@H]1O[C@@H](O[C@H]2[C@@H](O)C[C@H](O[C@H]3[C@@H](O)C[C@H](O[C@H]4CC[C@@]5(C)[C@H](CC[C@@H]6[C@@H]5CC[C@]5(C)[C@@H](C7=CC(=O)OC7)CC[C@]65O)C4)O[C@@H]3C)O[C@@H]2C)C[C@H](O)[C@@H]1O	x	x	x	x	4.9*	6
CN(C)c1ccc(N=Cc2c(O)n(CCC3=CCCCC3)c(=O)[nH]c2=O)cc1	0	99	65	10*	89	91
FC(F)(F)c1ccc2c(c1)N(CCCN1CCN(CCCl)CC1)c1ccccc1S2	0	89	37	1.4*	68	56
COc1cccc(C2(O)CCSCC2CN(C)C)c1 (stereo not drawn)	-3	x	x	x	89	98
SMILES	Phagocyt inh	Fibroblast inh	HUVEC inhibit	H69AR growth 86K	bCat KO growth	HCT116 PTEN-null
O=P1(NCc2ccco2)COc2ccccc2OC1	0	98	98	104	97	94
CCOC(=O)c1ccc(NC(=O)C2C3C=CC(O3)C2C(=O)O)cc1 (stereo not drawn)	0	96	94	94	91	105
Cc1ccc(C(=O)Nc2ccc(-n3ccnc3P(=O)(O)c3ccccc3)cc2)cc1	-1	104	91	97	99	100
N=C(N)c1c(O)n(C2CCCCC2)c(=O)n(C2CCCCC2)c1=O	-1	31*	2.5*	1.1*	30	13
Cc1ccc(-n2c(O)c(C=Nc3ccccc3N)c(=O)[nH]c2=O)cc1C	0	110	99	13*	78	73
CO[C@H]1[C@@H](OC)CC(OC2OC(CO)C(O)C(O)C2O)/C(=C\C#N)[C@@H]1O (stereo partly drawn)	x	x	x	x	97	102
O=C(COc1ccccc1)c1cn(Cc2ccccc2)c2ccccc12	-6	x	x	x	76	67
COc1ccc(-n2c(C)nc3cc(C(=O)N4CCC5(CC4)OCCO5)ccc32)cc1	2	92	80	29*	48	45
O=c1[nH]c(=O)n(CCC2=CCCCC2)c(O)c1C=NC1CCN(Cc2ccccc2)CC1	0	96	96	32*	39	29
COc1ccc(CCNC(=O)c2c(N)n(CCN3CCOCC3)c3nc4ccccc4nc23)cc1	0	79	54	22*	0.4*	0.3*
CN1C(=O)N(C)C(=O)C2(Sc3ccccc3C2=O)C1=O	0	101	105	95	99	99
Cc1ccccc1CCNCc1ccc(Br)cc1	-4	x	x	x	90	92
CCCCn1c(=O)c(C(=O)Nc2ccsc2C(=O)OC)c(O)c2ccccc21	-8	x	x	x	3.2*	3.1*
CCCCn1c(O)c(C=NC2CC3CCC2(C)C3(C)C)c(=O)[nH]c1=O (stereo not drawn)	0	96	98	15*	56	36
CCCCCCn1c(=O)c(C(=O)Nc2c(C)n(C)n(-c3ccccc3)c2=O)c(O)c2ccccc21	x	62	51	12*	x	x
CCOc1ccc2[nH]c(=O)c(CN(CCO)C3(c4nnnn4C4CCCCC4)CCCCC3)cc2c1	0	87	80	57	87	87
Cc1c(NC(=O)C(C)OC(=O)Cc2ccccc2)c(=O)n(-c2ccccc2)n1C (stereo not drawn)	0	x	x	x	98	94
Cc1cccc(N2CCc3c2nc2ccccc2c3N)c1	0	95	88	34*!	11	11
CCOC(=O)C1C2NC(=O)N(Cc3ccccc3)C1(C)Oc1c(OC)cccc12 (stereo not drawn)	0	98	100	116	85	92
CCC1(CC)C(=O)NC(=Nc2cccc(C(F)(F)F)c2)NC1=O	-1	111	98	103	102	96

Assay outcomes from PubChem BioAssay.
